Experimental data published in publication PMC7041979 (The Journal of Veterinary Medical Science, 2019).

Assays:
[1] = format: in vitro ADME, rat; details: for detection of ZON metabolite in mucosal and serosal buffers: LC-MS/MS
Outline: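 Everted 10 cm segments from male, nonpregnant female and gestation day 18–19 pregnant Sprague-Dawley rats: three small-intestine parts plus distal colon. Krebs Ringer bicarbonate, pH 7.4, 95% O₂/5% CO₂, 37°C. Mucosal 25 ml; serosal 25 ml circulated at 5 ml/min. Test compound 10 µM mucosal; both sides sampled 0–60 min. Negative-ESI LC-MS/MS against bile-derived glucuronide standards; mean ± S.D., six experiments.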

estrogenic activity = details: cited from earlier work
cell viability = details: 10 µM, in vitro; cited from earlier work
[2] = after oral exposure, estimated; cited from earlier work
[3] = ZON 10 µM, 60 min, female colon
[4] = ZON 10 µM, 60 min, female proximal intestine
[5] = ZON 10 µM, 60 min, pregnant female proximal intestine

Zearalenone glucuronide [ZON-GA]
ZON-GA mucosal excretion, minimum [1, 3]: 22.55 nmol
ZON-GA serosal transport, maximum [1, 3]: 49.94 nmol
ZON-GA serosal transport, minimum [1, 4]: 1.64 nmol
ZON-GA mucosal excretion, maximum [1, 5]: 85.39 nmol

C[C@H]1CCC[C@H](O)CCC/C=C/c2cc(O[C@@H]3O[C@H](C(=O)O)[C@@H](O)[C@H](O)[C@H]3O)cc(O)c2C(=O)O1 [β-ZOL-GA, β-Zearalenol glucuronide]
detection of ZON metabolite in mucosal and serosal buffers ([1]; ZON 10 µM, 60 min): too low to quantify

C[C@H]1CCC[C@H](O)CCC/C=C/c2cc(O)cc(O)c2C(=O)O1 [α-ZOL, α-Zearalenol]
α-ZOL transport to the mucosal side relative to transport to the serosal side ([1]; ZON 10 µM, 60 min): approximately 6 times
α-ZOL mucosal excretion ([1]; ZON 10 µM, 60 min, at most, over all segments): ≤ 0.3 nmol
α-ZOL transport to the serosal side, maximum ([1]; ZON 10 µM, 60 min, colon): approximately 0.05 nmol
estrogenic activity relative to ZON (estrogenic activity): three times more potent

C[C@H]1CCCC(=O)CCC/C=C/c2cc(O)cc(O)c2C(=O)O1 [ZON, Zearalenone]
effect on cell viability (cell viability): not to affect cell viability
rate of disappearance of ZON from the mucosal compartment ([1]; ZON 10 µM in mucosal buffer, all segments): 100 to 200 nmol/h
amount of ZON transported from the mucosal side to the serosal side ([1]; ZON 10 µM, 60 min incubation, distal colon (highest)): approximately 2 nmol
recovery at 60 min, 10 µM ([1]; both, rat, pH 7.4): > 80%
ZON uptake [2]: 80–85%

β-Zearalenol [β-ZOL]
detection of ZON metabolite in mucosal and serosal buffers ([1]; ZON 10 µM, 60 min): too low to quantify

C[C@H]1CCCC(=O)CCCCCc2cc(O)cc(O)c2C(=O)O1 [ZAN, Zearalanone]
detection of ZON metabolite in mucosal and serosal buffers ([1]; ZON 10 µM, 60 min): too low to quantify

CC1CCCC(=O)CCCC=Cc2cc(OC3OC(C(=O)O)C(O)C(O)C3O)cc(OC3OC(C(=O)O)C(O)C(O)C3O)c2C(=O)O1 (stereo not drawn) [zearalenone diglucuronide, Zearalenone diglucuronide]
detection of ZON metabolite in mucosal and serosal buffers ([1]; ZON 10 µM, 60 min): too low to quantify

C[C@H]1CCC[C@@H](O)CCC/C=C/c2cc(O[C@@H]3O[C@H](C(=O)O)[C@@H](O)[C@H](O)[C@H]3O)cc(O)c2C(=O)O1 [α-ZOL-GA, α-Zearalenol glucuronide]
α-ZOL-GA mucosal excretion, minimum [1, 3]: 20.09 nmol
α-ZOL-GA serosal transport, minimum [1, 4]: 2.84 nmol
α-ZOL-GA serosal transport, maximum ([1]; ZON 10 µM, 60 min, pregnant female colon): 36.15 nmol
α-ZOL-GA mucosal excretion, maximum [1, 5]: 60.02 nmol
